Data as given in ChEMBL document CHEMBL4431379, “Diverging Novobiocin Anti-Cancer Activity from Neuroprotective Activity through Modification of the Amide Tail” (ACS Med Chem Lett, 2016).
Active and inactive are the calls of the source. No cut-off for these calls is given here.

Legend:
[1] = Antiproliferative activity against human PC3MM2 cells; type: functional, cell-based
In short: (§1)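 Antiproliferative assay in SkBr3 (Her2-overexpressing breast) and PC3-MM2 (androgen-independent prostate) cancer cells. IC50 in μM given as mean ± standard deviation of at least two separate experiments, each run in triplicate.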

[2] = molecular target: T1, Heat shock protein HSP90 (Homo sapiens) (UniProt P07900+P08238); assay: Inhibition of Hsp90 in human PC3MM2 cells assessed as downregulation of Her2 at 0.5 to 3 times IC50 after 24 hrs by Western blot analysis; type: cell-based
In short: (§2)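 PC3-MM2 cells treated 24 h at a high (3 × IC50) and a low (0.5 × IC50) concentration. Hsp90 client protein levels measured by Western blot with actin as loading control.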

[3] = molecular target: T1, Heat shock protein HSP90 (Homo sapiens); assay: Inhibition of Hsp90 in human PC3MM2 cells assessed as downregulation of Raf1 at 0.5 to 3 times IC50 after 24 hrs by Western blot analysis; type: cell-based; in short: as §2
[4] = molecular target: T1, Heat shock protein HSP90 (Homo sapiens); assay: Inhibition of Hsp90 in human PC3MM2 cells assessed as downregulation of Akt at 0.5 to 3 times IC50 after 24 hrs by Western blot analysis; type: cell-based; in short: as §2
[5] = system: SK-BR-3; assay: Antiproliferative activity against human SK-BR-3 cells; type: functional, cell-based; in short: as §1
[6] = species on record: Homo sapiens; assay: Inhibition of Hsp90alpha/Aha1 interaction in human PC3MM2 cells assessed as remaining Hsp90alpha/Aha complex levels at 35 uM after 24 hrs by Western blot analysis (reference value: 98 to 100 %); type: cell-based
[7] = species on record: Rattus norvegicus; assay: Neuroprotective activity in rat 50B11 cells assessed as maximal respiratory capacity at 5 uM after 24 hrs in presence of oligomycin/FCCP/rotenon/antimycin by extracellular flux analysis
[8] = molecular target: T1, Heat shock protein HSP90 (Homo sapiens); assay: Induction of HSP90-mediated HSF1 expression in human PC3MM2 cells at 10 uM after 24 hrs by Western blot analysis; type: cell-based
In short: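 PC3-MM2 cells exposed to 10 μM of each compound for 24 h. HSF1 measured by Western blot relative to β-actin.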

[9] = molecular target: T1, Heat shock protein HSP90 (Homo sapiens); assay: Inhibition of Hsp90 in human PC3MM2 cells assessed as suppression of firefly luciferase rematuration at 0.02 to 20 uM incubated for 1 hr by luciferase reporter gene assay; type: cell-based
In short: (§3)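 Hsp90-dependent refolding of thermally denatured firefly luciferase in PC3-MM2 cells. Compounds tested from 0.02 to 20 μM.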

[10] = molecular target: T1, Heat shock protein HSP90 (Homo sapiens); assay: Induction of Hsp90 in human PC3MM2 cells at 0.5 to 3 times IC50 after 24 hrs by Western blot analysis; type: cell-based; in short: as §2
[11] = molecular target: T1, Heat shock protein HSP90 (Homo sapiens); assay: Inhibition of Hsp90 in human PC3MM2 cells assessed as downregulation of Her2 at 100 uM after 24 hrs by Western blot analysis; type: cell-based
[12] = species on record: Homo sapiens; assay: Inhibition of Hsp90alpha/Aha1 interaction in human PC3MM2 cells assessed as remaining Hsp90alpha/Aha complex levels at 100 uM after 24 hrs by Western blot analysis (reference value: 98 to 100 %); type: cell-based
[13] = molecular target: T1, Heat shock protein HSP90 (Homo sapiens); assay: Inhibition of Hsp90 in human PC3MM2 cells assessed as downregulation of Akt at 100 uM after 24 hrs by Western blot analysis; type: cell-based
[14] = molecular target: T1, Heat shock protein HSP90 (Homo sapiens); assay: Effect on Hsp90 in human PC3MM2 cells assessed as stimulation of firefly luciferase rematuration at 0.02 to 20 uM incubated for 1 hr by luciferase reporter gene assay; type: cell-based; in short: as §3
[15] = molecular target: T1, Heat shock protein HSP90 (Homo sapiens); assay: Inhibition of Hsp90 in human PC3MM2 cells assessed as downregulation of Raf1 at 100 uM after 24 hrs by Western blot analysis; type: cell-based
[16] = species on record: Homo sapiens; assay: Inhibition of Hsp90alpha/Aha1 interaction in human PC3MM2 cells assessed as remaining Hsp90alpha/Aha complex levels at 50 uM after 24 hrs by Western blot analysis (reference value: 98 to 100 %); type: cell-based

| Structure (SMILES) | IC50 [1] | Her2 downregulation (active/inactive call) [2] | Raf1 downregulation (active/not active) [3] | Akt downregulation (active/not active) [4] | IC50 [5] | Activity [6] | Activity [7] | fold change (FC) [8] | inhibition [9] | Activity [10] | inhibition [11] | remaining Hsp90alpha/Aha1 complex level [12] | inhibition [13] | Activity [14] | inhibition [15] | Activity [16] |
| --- | --- | --- | --- | --- | --- | --- | --- | --- | --- | --- | --- | --- | --- | --- | --- | --- |
| CCCCCCC(=O)Nc1cc2ccc(O[C@@H]3OC(C)(C)[C@H](OC)[C@@H](O)[C@H]3O)c(C)c2oc1=O | 34.7 µM | Active | Active | Active | 58.3 µM | 38% | Active | 0.6 | Active | inactive |  |  |  |  |  |  |
| CCCC(=O)Nc1cc2ccc(O[C@@H]3OC(C)(C)[C@H](OC)[C@@H](O)[C@H]3O)c(C)c2oc1=O | 466 µM |  |  |  | 313 µM |  | Active | 1.1 | inactive |  | inactive | 100% | inactive | Active | inactive |  |
| CCCCCC(=O)Nc1cc2ccc(O[C@@H]3OC(C)(C)[C@H](OC)[C@@H](O)[C@H]3O)c(C)c2oc1=O | 53.7 µM | Active | Active | Active | 84 µM |  | Active | 0.6 | Active | inactive |  |  |  |  |  | 46% |
| CO[C@@H]1[C@@H](O)[C@@H](O)[C@H](Oc2ccc3cc(NC(=O)C4CCCC4)c(=O)oc3c2C)OC1(C)C | 144 µM | Active | Active | Active | 67 µM |  | Active | 2 | Active | inactive |  | 27% |  |  |  |  |
| CO[C@@H]1[C@@H](O)[C@@H](O)[C@H](Oc2ccc3cc(NC(=O)C4CCC4)c(=O)oc3c2C)OC1(C)C | 284 µM |  |  |  | 220 µM |  | Active | 4 |  |  | inactive | 54% | inactive |  | inactive |  |
| CO[C@@H]1[C@@H](O)[C@@H](O)[C@H](Oc2ccc3cc(NC(C)=O)c(=O)oc3c2C)OC1(C)C | > 500 µM |  |  |  | > 900 µM |  | Active | 2 to 3.7 | inactive |  |  | 68 to 70% |  | Active |  |  |
| CCCCC(=O)Nc1cc2ccc(O[C@@H]3OC(C)(C)[C@H](OC)[C@@H](O)[C@H]3O)c(C)c2oc1=O | 317 µM |  |  |  | 118 µM |  | Active | 1.5 | inactive |  | inactive | 72% | inactive | Active | inactive |  |
| CCC(=O)Nc1cc2ccc(O[C@@H]3OC(C)(C)[C@H](OC)[C@@H](O)[C@H]3O)c(C)c2oc1=O | 504 µM |  |  |  | 643 µM |  | Active | 1.2 | inactive |  | inactive | 86% | inactive | Active | inactive |  |
| CO[C@@H]1[C@@H](O)[C@@H](O)[C@H](Oc2ccc3cc(NC(=O)C4CCCCC4)c(=O)oc3c2C)OC1(C)C | 54.6 µM | Active | Active | Active | 46.8 µM |  | Active | 1 | Active | inactive |  |  |  |  |  | 22% |
| CO[C@@H]1[C@@H](O)[C@@H](O)[C@H](Oc2ccc3cc(NC(=O)C4CC4)c(=O)oc3c2C)OC1(C)C | > 500 µM |  |  |  | 517 µM |  | Active | 3.7 |  |  | inactive | 68% | inactive |  | inactive |  |
